# Kir21 block: blocks the mouse Kir2.1 inward-rectifier potassium channel. AID 1672. 310,000 compounds, 0.85% hits. B-score at 10 µM. HEK293-Kir2.1, FluxOR thallium flux fluorescence; active compounds read low. P35561;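 active = fluorescence ratio B-score at or below minus 3 SD of library scores, with starting-brightness B-score within 2 SD, cut at about -4.2 in these data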;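 also: channel flux triggered by added potassium and thallium sulfate stimulus; B-score of peak minus minimum fluorescence over baseline after thallium stimulus; more negative B-score means stronger Kir2.1 block with less thallium influx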
# hERG rescue: hERG (human) protection from proarrhythmic block; Q12809; CHO-hERG, FluxOR thallium flux, dofetilide IC70 present; activation (rescue from dofetilide block), less the hit threshold, % at 10 µM; 310,000 compounds, 0.51% hits;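 active = activation above the mean of controls blocked by dofetilide plus 5 SD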;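 also: thallium influx through hERG after potassium depolarization seen as dye fluorescence rise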
# KCNK9 block: blocks the human KCNK9 two-pore domain potassium channel | Q9NPC2 | 310,000 compounds, 1.2% hits | AID 488922 | B-score at 10 µM | HEK293 KCNK9, FluxOR thallium flux fluorescence; active compounds read low;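 active = ratio B-score over 3 SD below the library mean, with starting fluorescence within 5 SD of its mean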;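 also: negative B-score means less thallium flux so channel inhibition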
# KCNK3 inh: human KCNK3 channel inhibition, primary screen. CHO-KCNK3 thallium flux, FluxOR fluorescence; active compounds read low. B-score at 10 µM. 340,000 compounds, 0.84% hits. AID 602410;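 active = B-score under library mean minus 4 SD, starting fluorescence ratio at most library mean plus 5 SD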;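 also: more negative B-score means stronger inhibition of thallium flux through KCNK3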
# KCNQ1 pot: potentiators or activators of human KCNQ1 potassium channel; P51787; CHO-K1 KCNQ1, thallium flux FluxOR fluorescence; active compounds read high; B-score at 10 µM; 310,000 compounds, 0.35% hits;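 active = fluorescence ratio B-score, a plate-corrected score, at least three library SD, with initial intensity B-score within 5 SD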
# Target sequence (P51787 whole entry, looked up): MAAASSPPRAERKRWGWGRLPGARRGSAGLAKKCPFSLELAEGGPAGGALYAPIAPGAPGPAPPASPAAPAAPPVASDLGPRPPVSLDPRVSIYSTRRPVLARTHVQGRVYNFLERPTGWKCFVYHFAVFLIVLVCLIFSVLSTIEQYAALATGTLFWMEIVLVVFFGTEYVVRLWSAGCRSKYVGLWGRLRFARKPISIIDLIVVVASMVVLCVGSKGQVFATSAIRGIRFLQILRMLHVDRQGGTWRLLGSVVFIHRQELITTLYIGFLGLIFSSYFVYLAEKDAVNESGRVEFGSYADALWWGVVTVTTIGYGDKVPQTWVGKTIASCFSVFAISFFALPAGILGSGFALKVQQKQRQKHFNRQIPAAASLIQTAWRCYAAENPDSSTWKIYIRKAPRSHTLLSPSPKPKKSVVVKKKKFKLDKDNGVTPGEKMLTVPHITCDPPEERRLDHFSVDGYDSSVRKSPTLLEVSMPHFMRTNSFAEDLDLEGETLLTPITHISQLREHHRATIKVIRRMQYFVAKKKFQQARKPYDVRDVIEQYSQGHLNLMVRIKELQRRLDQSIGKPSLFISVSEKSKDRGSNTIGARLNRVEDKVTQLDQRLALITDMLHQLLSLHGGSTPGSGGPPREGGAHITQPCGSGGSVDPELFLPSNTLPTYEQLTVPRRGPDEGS
#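 Test system: CHO-K1 cells stably expressing KCNQ1 / Medium: assay buffer / Also added: depolarizing K+/Tl+ stimulus, K2SO4 and Tl2SO4 each 12.5 mM in 5x stock / Incubation: 90 min dye loading and 20 min compound exposure, both at room temperature / Signal: thallium influx via FluxOR fluorescence, kinetic imaging / Evaluation: B score of baseline-normalized fluorescence ratio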
# KCNQ1 block: inhibitors of human KCNQ1 potassium channel; P51787; CHO-K1 KCNQ1, FluxOR thallium flux fluorescence; active compounds read high; B-score at 10 µM; 310,000 compounds, 1.3% hits; AID 2642;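 active = compounds whose thallium flux B-score, printed positive for inhibition, exceeds three library SD while starting fluorescence stays within three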;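 also: channel opened by potassium depolarization with thallium stimulus after 20 min compound exposure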
# The depositor's hits bear a star; i = inactive; nt = not tested or not shown. Most compounds without a hit are left out; they make up all but 3.7% or so of the library.
SMILES,Kir21 block,hERG rescue,KCNK9 block,KCNK3 inh,KCNQ1 pot,KCNQ1 block
Cc1c(OCC(=O)NCC(O)c2ccccc2)ccc2c(-c3ccccc3)cc(=O)oc12 (configuration not stated),-1.73,-8.0,i,i,i,i
CCc1nccn1S(=O)(=O)c1ccc2ccc(C)cc2c1,-1.21,26.9*,i,i,28*,i
CC(Oc1ccc(Cl)cc1Cl)C(=O)Nc1ccc2oc(-c3ccncc3)nc2c1 (configuration not stated),-0.44,-15.1,i,-10.2*,i,i
O=C(CSc1ccc(F)cc1)Nc1ccccc1N1CCOCC1,-13.5*,-6.8,i,i,i,i
Cc1ccc(CN2C(=O)C(Cc3ccccc3)Nc3ncnc(N4CCN(c5ccccc5)CC4)c32)cc1 (configuration not stated),0.12,-13.9,i,i,i,i
Cc1[nH]n(-c2ncc(-c3ccccc3)s2)c(=O)c1C(c1ccc(Br)cc1)C(C#N)C#N (configuration not stated),-5.63*,-11.2,i,i,i,i
Cc1cccc(NC(=O)NNC(=O)COc2ccc3ccccc3c2)c1,0,-3.9,i,i,i,i
C/C(=N/NC(=O)Cc1cccs1)c1ccco1,-0.2,-6.0,i,i,i,i
CC(=N\NC(=O)c1ccc([N+](=O)[O-])cc1)/C(=N/O)C(=O)Nc1ccccc1,-1.46,-14.4,i,i,i,6*
Cc1cc(S(=O)(=O)N2CCN=C2c2ccccc2)ccc1F,-4.74*,-7.3,i,i,i,i
CCc1ccc(OCC(=O)Nc2ccc3c(c2)OCCO3)cc1,-4.67*,-3.3,i,i,i,i
Cc1nnc(SCC(=O)N2CCC(c3noc4ccc(F)cc34)CC2)s1,0.48,-11.2,i,i,i,i
CC(C)CC(=O)NC(=S)Nc1nc(-c2ccc(Cl)cc2)cs1,-0.9,-4.0,i,i,i,i
N=c1c2c(ncn1CCCO)Oc1ccc3ccccc3c1C2c1ccccc1 (configuration not stated),-4.24*,-10.9,i,i,i,i
COc1ccc(C(=O)OCC(=O)N2CCC(C)CC2)cc1S(=O)(=O)N1CCOCC1,nt,nt,nt,i,nt,nt
CCCN1CCN(CCCNC(=O)c2cc3c(s2)-c2c(C)cccc2OC3)CC1,-0.85,-19.4,i,i,i,i
CC(C)Oc1ccc(C(CCN)C2CCCCC2)cc1 (configuration not stated),-8.28*,-14.6,i,i,i,i
O=C(c1cc2nc(-c3ccc(Cl)cc3)cc(C(F)(F)F)n2n1)N1CCOCC1,-0.16,46.3*,i,i,i,i
O=C(CNCc1ccccc1)Nc1ccc(Oc2ccccc2)cc1,-9.53*,-13.4,i,i,i,i
COc1ccc(C(=O)N[C@H](C(=O)NCCCSc2ccccc2)C(C)C)cc1,nt,nt,nt,i,nt,nt
C=CCn1c(SCC(=O)O)nc2sc(CC)cc2c1=O,0.41,-4.7,i,i,i,i
COc1cccc(CC2(CO)CCCN(Cc3ccc(C)s3)C2)c1 (configuration not stated),-2.03,-4.5,i,i,i,i
O=C(Nc1ccccc1N1CCOCC1)c1ccccc1NS(=O)(=O)c1ccc(F)cc1,0.05,-15.2,i,i,i,i
c1cc(C2CCN(Cc3nc(-c4ccc5c(c4)OCO5)no3)CC2)ccn1,0.51,-16.3,i,i,i,i
O=C(c1ccccn1)N1CCCC(N2CCN(c3ccc(F)cc3)CC2)C1 (configuration not stated),-0.62,-7.7,i,i,i,i
SMILES,Kir21 block,hERG rescue,KCNK9 block,KCNK3 inh,KCNQ1 pot,KCNQ1 block
CCCc1ccc(C2C3=C(CC(C)(C)CC3=O)NC3=C2C(=O)c2ccccc23)cc1 (configuration not stated),-2.12,-9.3,i,i,i,9*
O=C(CSc1nnc(C2CC2)n1Cc1ccccc1)c1cc2ccccc2o1,-4.48*,-7.8,i,i,i,i
O=[N+]([O-])c1ccc(O)c(/C=N\N=C2c3ccccc3-c3ccccc32)c1,0.19,-16.7,i,i,i,7*
COc1cc(C2C(C(=O)c3ccc(C)o3)=C(O)C(=O)N2CCN2CCOCC2)ccc1OCCC(C)C (configuration not stated),-1.2,-7.6,i,i,i,i
O=C1C(Cl)=C(N2CCCC2)C(=O)N1c1ccc(F)cc1,0.02,-7.3,i,i,i,i
Cc1cccc2sc(N(CCCN(C)C)C(=O)c3ccc(Cl)s3)nc12,-5.4*,-20.4,i,i,i,i
CCc1c(C)sc(NC(=O)c2cccs2)c1C(=O)OC(C)C,0.09,-9.6,-6.59*,i,i,i
CCOc1ccc(OCCOCCOc2c(Cl)cccc2Cl)cc1,0.95,-13.4,i,i,i,i
CCCOc1ccc(C(=O)Nn2c(C)nc3ccccc3c2=O)cc1,0.67,6.5*,i,i,i,i
C=CCn1c(SCc2cccc3ccccc23)nnc1-c1cccnc1,-6.44*,-15.4,i,i,i,i
Cc1ccc(C)c2[nH]c(=O)c(CN(Cc3ccco3)S(=O)(=O)c3ccc4c(c3)OCCO4)cc12,-0.25,-15.1,i,i,i,6*
CC(C)Cn1c(N)c(C(=O)COC(=O)c2cc(F)cc(F)c2)c(=O)n(C)c1=O,-0.35,-20.4,i,i,i,i
CC(=O)OC(C(=O)NCS(=O)(=O)c1ccc(C)cc1)c1cccnc1 (configuration not stated),1.08,4.8*,i,i,i,i
CCOC(=O)Nc1ccc2c(c1)Nc1ccccc1S2,1.21,-7.3,-6.61*,i,i,i
S=C1NCCc2ccc(Cl)cc2C1c1ccccc1 (configuration not stated),nt,nt,nt,-10*,nt,nt
CCOc1ccc(-n2cc(-c3ccccc3)c3c(=O)[nH]cnc32)cc1,1.73,-9.2,i,i,i,i
O=C1NC(=S)S/C1=C\c1ccc2ccccc2c1,0.8,35.7*,i,i,49*,i
COc1ccc(-c2nc3cnccn3c2Nc2ccc3c(c2)OCO3)cc1,-0.83,-14.3,i,i,i,i
OC(CNCCc1ccc(C(F)(F)F)cc1)COc1ccc2ccccc2c1 (configuration not stated),-0.14,-24.2,i,i,i,i
Oc1cccc(C(O)CNCc2ccc(-c3ccccc3)cc2)c1 (configuration not stated),-7.85*,-12.6,i,i,i,i
O=C(N=Nc1c(O)[nH]c2ccc([N+](=O)[O-])cc12)c1cc(-c2ccccc2Cl)nc2ccccc12,-0.02,15.3*,i,i,i,i
CC1(C)CC(=O)C(C=NCCN2CCN(C3CC(=O)N(c4ccc(Br)cc4)C3=O)CC2)=C(O)C1 (configuration not stated),0,-8.5,i,i,i,i
CCn1c(=S)[nH]c2c(c1=O)C(C)(C)Cc1ccccc1-2,0.86,45.4*,i,i,17*,i
CN(C)c1ccc(/C=C/c2cc[n+]([O-])cc2)cc1,-10.7,-38.0,i,nt,i,i
CC(C)CC(=O)Nc1ccc2oc(-c3ccncc3)nc2c1,-2.51,-8.5,i,i,i,i
C=CCn1c(COc2ccc(Cl)cc2)nnc1SCc1ccc(C#N)cc1,-4.01,4.8*,i,i,i,i
